Reference: ChEMBL document CHEMBL1134274, “Discovery of a series of nonpeptide small molecules that inhibit the binding of insulin-like growth factor (IGF) to IGF-binding proteins” (J Med Chem, 2001)

Experiments:
[1] = molecular target: Insulin-like growth factor-binding protein 3 (Homo sapiens, UniProt P17936); experiment: Inhibitory activity against Insulin-like growth factor binding protein 3
Method in brief: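 IGFBP-3 purified from human plasma (0.5 pmol, 2.5 nM added) incubated 2 h at room temperature with [125I]hIGF-I (30,000 cpm) and compound in 0.02% NP-40/PBS pH 7.2, in duplicate. Complex precipitated with ice-cold 20% BSA plus 20% PEG-8000 and centrifuged; pellet counted by γ-counter. Ki calculated from inhibition of binding.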

[2] = molecular target: T1, Insulin-like growth factor-binding protein 2 (Homo sapiens, UniProt P18065); experiment: The compound was tested for binding affinity against insulin-like growth factor binding protein 2
T1 sequence (P18065 whole entry): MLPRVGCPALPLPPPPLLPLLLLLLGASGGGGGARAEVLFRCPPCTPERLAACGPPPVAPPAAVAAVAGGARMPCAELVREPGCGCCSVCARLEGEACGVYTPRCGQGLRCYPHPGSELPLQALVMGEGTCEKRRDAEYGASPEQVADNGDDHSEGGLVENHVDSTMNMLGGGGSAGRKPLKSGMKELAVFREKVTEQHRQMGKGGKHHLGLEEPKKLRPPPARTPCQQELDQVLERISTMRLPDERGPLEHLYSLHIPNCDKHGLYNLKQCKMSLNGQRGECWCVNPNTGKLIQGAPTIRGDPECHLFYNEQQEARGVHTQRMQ
Method in brief: (§1)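 Human IGFBP-1, -2, -4, -5 or -6 expressed in Sf9 insect cells (baculovirus), purified on hIGF-II affinity column then reversed-phase HPLC. 0.5 pmol binding protein incubated with [125I]hIGF-I (30,000 cpm) and increasing compound concentrations, 2 h at room temperature, in 0.02% NP-40/PBS pH 7.2, in duplicate. Complex precipitated with BSA/PEG; pellet radioactivity counted to give dose–response curves.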

[3] = molecular target: T2, Insulin-like growth factor-binding protein 4 (Homo sapiens, UniProt P22692); experiment: The compound was tested for binding affinity against Insulin-like growth factor binding protein 4; method in brief: as §1
T2 sequence (P22692 whole entry): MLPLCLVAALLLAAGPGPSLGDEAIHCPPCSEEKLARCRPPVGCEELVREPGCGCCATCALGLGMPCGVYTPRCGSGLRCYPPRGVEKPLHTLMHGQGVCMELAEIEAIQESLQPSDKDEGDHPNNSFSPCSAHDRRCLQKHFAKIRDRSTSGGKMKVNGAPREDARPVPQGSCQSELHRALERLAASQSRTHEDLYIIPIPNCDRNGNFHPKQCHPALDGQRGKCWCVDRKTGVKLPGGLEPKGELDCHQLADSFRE

[4] = molecular target: T3, Insulin-like growth factor-binding protein 1 (Homo sapiens, UniProt P08833); experiment: The compound was tested for binding affinity against insulin-like growth factor binding protein 1; method in brief: as §1
T3 sequence (P08833 whole entry): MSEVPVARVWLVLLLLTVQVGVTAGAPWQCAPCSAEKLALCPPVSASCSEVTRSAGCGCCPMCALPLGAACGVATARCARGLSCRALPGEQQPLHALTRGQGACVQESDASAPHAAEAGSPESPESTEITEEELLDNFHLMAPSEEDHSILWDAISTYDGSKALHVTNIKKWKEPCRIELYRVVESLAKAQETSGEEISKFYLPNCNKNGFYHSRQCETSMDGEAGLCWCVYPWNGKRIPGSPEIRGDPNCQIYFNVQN

[5] = molecular target: Insulin-like growth factor-binding protein 5 (Homo sapiens, UniProt P24593); experiment: The compound was tested for binding affinity against Insulin-like growth factor binding protein 5; method in brief: as §1
Sequence of Insulin-like growth factor-binding protein 5 (P24593 whole entry): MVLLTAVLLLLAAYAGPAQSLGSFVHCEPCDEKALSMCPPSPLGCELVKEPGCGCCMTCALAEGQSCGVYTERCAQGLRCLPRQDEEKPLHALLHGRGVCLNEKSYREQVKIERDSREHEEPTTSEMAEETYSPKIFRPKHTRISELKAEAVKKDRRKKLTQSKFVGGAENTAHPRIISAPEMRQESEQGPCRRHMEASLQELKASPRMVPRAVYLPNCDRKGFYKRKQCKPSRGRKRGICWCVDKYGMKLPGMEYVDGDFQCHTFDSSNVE

[6] = molecular target: T4, Insulin-like growth factor-binding protein 6 (Homo sapiens, UniProt P24592); experiment: The compound was tested for binding affinity against Insulin-like growth factor binding protein 6; method in brief: as §1
T4 sequence (P24592 whole entry): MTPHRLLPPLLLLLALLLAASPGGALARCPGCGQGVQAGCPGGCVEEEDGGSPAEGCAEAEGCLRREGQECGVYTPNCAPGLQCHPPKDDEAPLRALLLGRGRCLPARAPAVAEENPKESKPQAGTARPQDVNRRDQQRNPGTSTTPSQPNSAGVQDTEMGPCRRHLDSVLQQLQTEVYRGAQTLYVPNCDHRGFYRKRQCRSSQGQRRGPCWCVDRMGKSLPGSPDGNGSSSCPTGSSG

Sequence of Insulin-like growth factor-binding protein 3 (P17936 whole entry): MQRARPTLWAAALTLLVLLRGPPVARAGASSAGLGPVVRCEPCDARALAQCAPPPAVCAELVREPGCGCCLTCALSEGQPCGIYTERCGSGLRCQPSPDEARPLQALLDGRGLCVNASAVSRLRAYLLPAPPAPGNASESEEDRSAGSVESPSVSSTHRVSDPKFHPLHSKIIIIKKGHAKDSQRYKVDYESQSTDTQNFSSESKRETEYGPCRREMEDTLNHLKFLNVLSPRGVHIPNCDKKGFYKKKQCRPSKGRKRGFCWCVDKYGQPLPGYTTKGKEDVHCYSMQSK

## COc1cc2cc(C(=O)O)nc(C(=O)c3ccc(O)c(O)c3)c2cc1OC
[1]
  Ki: > 10000 nM

## COc1cc2cc(C(=O)O)nc(C(=O)c3ccc(O)c(O)c3)c2c(Br)c1O
[1]
  Ki: 140 nM

## O=C(O)c1cc2cc(O)c(O)cc2c(C(=O)c2ccc(Cl)cc2Cl)n1
[1]
  Ki: 44 nM

## O=C(O)c1cc2cc(O)c(O)cc2c(C(=O)c2ccc3c(c2)OCO3)n1
[1]
  Ki: 70 nM

## O=C(O)c1cc2cc(O)c(O)cc2c(C(=O)c2ccc3ccccc3c2)n1
[1]
  Ki: 13 nM

## COc1ccc(C(=O)c2nc(C(=O)O)cc3cc(OC)c(OC)cc23)cc1O
[1]
  Ki: > 10000 nM

## COc1cc2c(C(=O)c3ccc(O)c(O)c3)nc(C(=O)O)cc2c(Br)c1O
[1]
  Ki: 70 nM

## CCOC(=O)c1cc2cc(OC)c(OC)cc2c(C(=O)c2ccc(OC)c(OC)c2)n1
[1]
  Ki: > 10000 nM

## COc1ccc(C(=O)c2nc(C(=O)O)cc3cc(OC)c(O)cc23)cc1O
[1]
  Ki: 320 nM

## Oc1cc2cc(O)c(O)cc2c(Cc2ccc(O)c(O)c2)n1
[1]
  Ki: 29 nM

## O=C(c1ccc(O)c(O)c1)c1nccc2cc(O)c(O)cc12
[1]
  Ki: 58 nM

## O=C(O)c1cc2cc(O)c(O)cc2c(C(=O)c2ccc(O)c(O)c2)n1
[2]
  Ki: 2.07 nM
[3]
  Ki: 1.04 nM
[1]
  Ki: 5.6 nM
[4]
  Ki: 5.07 nM
[5]
  Ki: 5.2 nM
[6]
  Ki: 23.6 nM

## O=C(O)c1cc2cc(O)c(O)cc2c(Cc2ccc(O)c(O)c2)n1
[1]
  Ki: 7.5 nM

## O=C(O)c1cc2cc(O)c(O)cc2c(C(=O)c2cccc3ccccc23)n1
[1]
  Ki: 27 nM

## COc1ccc(C(=O)c2[nH]c(=O)cc3cc(OC)c(OC)cc23)cc1OC
[1]
  Ki: > 10000 nM

## O=C(c1ccc(O)c(O)c1)c1nc(O)cc2cc(O)c(O)cc12
[2]
  Ki: 17.1 nM
[3]
  Ki: 6.23 nM
[1]
  Ki: 28 nM
[4]
  Ki: 34.2 nM
[5]
  Ki: 20.9 nM
[6]
  Ki: 84.6 nM
